# Rows were chosen to be rich in hits. Some 2.3% of all compounds tested hit in one or more screens of this group.
# OXTR potentiate: potentiators of human oxytocin receptor. P30559. CHO-OTR cells, Fluo-8 calcium fluorescence, potentiator mode; 0% = oxytocin EC15, 100% = EC100. activation, % at 3 µM. 0.061% of 320,000 active;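 active = activation above that plate's cutoff, the mean activation of tested compounds plus 3 SD, cut at about 6.6% in these data, passing the limit was not always enough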;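 note: 100% uses oxytocin at 75 nM as the full agonist control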
# Target sequence (P30559 whole entry, looked up): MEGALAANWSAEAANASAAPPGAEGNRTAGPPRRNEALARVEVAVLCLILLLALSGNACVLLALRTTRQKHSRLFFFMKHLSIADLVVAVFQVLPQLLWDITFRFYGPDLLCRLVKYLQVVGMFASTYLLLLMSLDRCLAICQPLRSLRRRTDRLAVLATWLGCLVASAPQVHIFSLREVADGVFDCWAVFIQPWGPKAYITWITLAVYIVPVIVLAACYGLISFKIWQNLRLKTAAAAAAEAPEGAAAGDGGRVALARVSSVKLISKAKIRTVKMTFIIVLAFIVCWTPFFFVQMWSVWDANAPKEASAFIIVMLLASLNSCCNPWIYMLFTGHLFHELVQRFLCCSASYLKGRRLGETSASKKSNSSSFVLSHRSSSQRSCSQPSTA
#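 Assay system: CHO-OTR cells, human receptor / Also added: oxytocin at about EC15, sub-maximal agonist stimulus / Dosing: single dose, 3.0 µM nominal final compound concentration / Incubation: 6 min pre-incubation, 100 s read / Technique: Fluo-8 calcium dye fluorescence / Read-out: % activation vs EC15 and EC100 oxytocin / Benchmarks: EC15 oxytocin low, 75 nM oxytocin high / Replicates: singlicate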
# OXTR agonist: agonists of human oxytocin receptor; P30559; CHO-OTR cells, Fluo-8 calcium fluorescence; normalized: DMSO 0%, oxytocin 100%; activation, % at 3 µM; 0.32% of 320,000 active; AID 2435;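 active = activation above the mean of all tested compounds plus 3 SD, cutoff set per screening run, cut at about 20% in these data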;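 note: peak over basal fluorescence ratio from a 100 s FLIPR kinetic read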
# V1R ag counter: counter-screen for oxytocin receptor agonists: human V1a receptor agonists; P37288; CHO-V1R cells, Fluo-8 calcium fluorescence, agonist mode; 0% DMSO, 100% 3 nM vasopressin; activation, % at 3 µM; 0.25% of 320,000 active; AID 2797;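 active = activation above the mean activation of all tested compounds plus 3 SD, per screening run, cut at about 20% in these data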;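 note: signal is peak over basal fluorescence ratio across a 100 second FLIPR read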
# TAAR1 antag: antagonists of human TAAR1; Q96RJ0; CHO RD-HGA16 TAAR1, Fluo-8 calcium fluorescence, antagonist; inhibition, % at 3 µM; 1.5% of 360,000 active; AID 624466;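 active = inhibition above a per-plate cutoff, the mean inhibition of test compounds on that plate plus 3 SD, cut at about 49% in these data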;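 note: 0% = DMSO plus EC80 beta-PEA response and 100% = DMSO alone without agonist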
# Target sequence (Q96RJ0 whole entry, looked up): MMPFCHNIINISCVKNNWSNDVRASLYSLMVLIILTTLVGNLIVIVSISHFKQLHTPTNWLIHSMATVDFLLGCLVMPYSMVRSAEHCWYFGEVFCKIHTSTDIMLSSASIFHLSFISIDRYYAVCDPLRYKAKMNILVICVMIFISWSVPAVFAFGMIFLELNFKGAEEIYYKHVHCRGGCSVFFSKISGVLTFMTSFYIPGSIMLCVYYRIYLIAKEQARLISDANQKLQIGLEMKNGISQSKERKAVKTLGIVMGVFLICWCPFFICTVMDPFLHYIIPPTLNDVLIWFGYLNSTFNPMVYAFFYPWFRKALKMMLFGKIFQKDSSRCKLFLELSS
#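 System: RD-HGA16 CHO cells with stable hTAAR1 and Gα16 | Probe or stimulus: EC80 β-phenethylamine stimulus | Dosing: 3 µM, single point | Times: Dye loading 75 min at 37 °C, then 30 min room temperature | Measured by: Fluo-8 calcium-sensitive fluorescence | Read-out basis: % inhibition of agonist calcium response | Replicates: n of 1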
# TAAR1 ag: agonists of human TAAR1. activation, % at 3 µM. AID 624467. 0.99% of 360,000 active. CHO RD-HGA16 TAAR1, Fluo-8 calcium fluorescence; vehicle wells 0%, saturating PEA agonist 100%;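 active = activation above the mean activation of all test compounds in the run plus 3 SD, cut at about 38% in these data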
#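 Assay system: CHO-derived RD-HGA16 cells with stable Gα16 and human TAAR1; timing: 17-24 h seeding, 75 min 37 °C dye, 30 min RT; read-out: % activation from peak over basal fluorescence ratio, DMSO-to-PEA scaled; measured by: kinetic Fluo-8 calcium fluorescence; benchmarks: low control DMSO, high control PEA (EC100); doses: 3 µM single concentration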
# TAAR1 ag conf: human TAAR1 agonism, confirmed; shares compounds with TAAR1 ag; CHO RD-HGA16 TAAR1, Fluo-8 calcium fluorescence; scaled: DMSO 0%, maximal phenethylamine 100%; activation, % at 3 µM; 82% of 2,400 active;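 active = activation above a cutoff set at the run's mean compound activation plus 3 SD, cut at about 39% in these data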
# Ga16 nonsel ag: nonselective agonism, TAAR1 counter-screen; activation, % at 3 µM; 50% of 2,400 active; shares compounds with TAAR1 ag; CHO-Ga16 parental, Fluo-8 calcium fluorescence; normalized to maximal ATP response, DMSO zero; AID 651787;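 active = activation above the run cutoff, the mean activation over all tested wells plus 3 SD, cut at about 12% in these data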;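 note: 0% = DMSO wells and 100% = maximal ATP response on the peak over basal ratio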
# TAAR1 desens: TAAR1 response desensitization, agonist counter-screen; 46% of 2,400 active; shares compounds with TAAR1 ag; CHO RD-HGA16 hTAAR1, Fluo-8 calcium, beta-PEA response inhibition; AID 651951; inhibition, % at 3 µM;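 active = inhibition above the run cutoff, the mean inhibition of all test compounds plus 3 SD, cut at about 49% in these data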;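 note: beta-PEA stimulus applied at its EC80; loss of beta-PEA calcium signal after compound pretreatment read as receptor desensitization; 0% = DMSO with beta-PEA at EC80 and 100% = DMSO alone without agonist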
# Ga16 nonsel ant: counter-screen for TAAR1 agonists: nonselective Ga16 antagonists; AID 651952; CHO-Ga16 ATP-induced calcium, Fluo-8 fluorescence; 39% of 2,400 active; inhibition, % at 3 µM; shares compounds with TAAR1 ag;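 active = inhibition above the plate's mean compound inhibition plus 3 SD, computed per plate, cut at about 22% in these data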;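 note: 0% = EC80 ATP with DMSO and 100% = DMSO wells without ATP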
# * marks the source's active call; other numbers are inactive results; nt = not tested or not shown.
SMILES,OXTR potentiate,OXTR agonist,V1R ag counter,TAAR1 antag,TAAR1 ag,TAAR1 ag conf,Ga16 nonsel ag,TAAR1 desens,Ga16 nonsel ant
O=C(Nc1ccccc1)c1cc(C2CCCN(C(=O)CCc3ccccc3)C2)on1 (stereo not given),nt,nt,nt,-13.9,0.8,nt,nt,nt,nt
O=C(CCS(=O)(=O)c1ccc2c(c1)NC(=O)CO2)NCc1ccccc1,-2.2,0.4,-0.5,-16.2,0.8,nt,nt,nt,nt
CCCCN1Cc2ccccc2Oc2cc(Br)ccc2S1(=O)=O,nt,nt,nt,-1.3,49.1*,69.2*,54.7*,19.3,18.4
CC(NC(=O)Cc1ccc(-c2ccccc2)cc1)c1ccccc1 (stereo not given),-19.4,5.9,1.9,22.2,60.5*,16.6,17.6*,7.3,9.3
CC(NCc1cccc(OCc2ccccc2)c1)C(O)c1ccccc1 (stereo not given),-18.2,15.7,4.4,7.8,23.6,nt,nt,nt,nt
CCOc1ccc(-c2c(C(=O)N/N=C/c3cccs3)nnn2-c2nonc2N)cc1,-0.5,11.8,13.9,21.2,96.0*,126.8*,80.0*,60.0*,31.8*
CCOc1ccc(CCNC(=O)c2c(C)noc2C)cc1OCC,2.4,0.7,0.9,-2.8,0.8,nt,nt,nt,nt
Cc1ccc(SCc2c(C(=O)N/N=C/c3ccc(C)o3)nnn2-c2nonc2N)cc1,nt,nt,nt,29.0,3.3,nt,nt,nt,nt
CSc1ncnc2c1ncn2CCCNCCCc1ccccc1,nt,nt,nt,-16.8,4.1,nt,nt,nt,nt
CCC(=O)N/N=C(\C)CC(=O)Nc1cc(Cl)ccc1C,-9.3,0.1,-0.4,6.3,0.6,nt,nt,nt,nt
O=[N+]([O-])c1[nH]cnc1/C=C/c1ccccc1,-5.5,0.9,4.0,nt,nt,nt,3.4,nt,13.4
O=C(Nc1ccc(C(=O)c2ccccc2)cc1)c1ccccc1,-14.2,2.9,3.4,41.3,9.5,nt,nt,nt,nt
c1ccc(C[C@H]2CNCCN2CCCCC2CCCCC2)cc1,-6.7,8.5,1.8,21.2,52.8*,54.5*,22.1*,46.2,28.8*
Cc1c(C(=O)NCc2ccc([N+](=O)[O-])cc2)sc(=O)n1Cc1ccc2c(c1)OCO2,nt,nt,nt,74.3*,104.5*,106.1*,62.7*,81.1*,48.7*
Clc1ccc(Cn2ncc3c(N4CCCCC4)ncnc32)cc1,-16.8,8.2,6.5,51.7*,47.6*,44.8*,24.2*,37.5,24.3*
C=CCc1cc(OC)ccc1OCCOCCN1CCc2ccccc2C1,-6.9,0.6,0.3,-12.4,48.3*,56.4*,6.0,13.5,3.8
O=c1[nH]c2ccc(NC(=S)Nc3ccc(Cl)cc3)cc2[nH]1,-6.1,0.1,1.2,8.2,53.2*,57.7*,10.9,34.4,29.2*
Cc1oc(-c2ccccc2)nc1CS(=O)CC(=O)N1CCc2ccccc2C1 (stereo not given),2.8,-2.0,-0.5,-15.1,56.4*,90.8*,0.4,43.6,1.6
CN1CCN(C(c2ccc(Cl)cc2)c2cc(Cl)c3cccnc3c2O)CC1 (stereo not given),-12.4,0.9,1.8,-1.3,69.3*,117.7*,66.8*,49.5*,19.7
COc1ccc(Cl)cc1Cn1c(C)c(C(=O)NCc2ccc(C#N)cc2)sc1=O,nt,nt,nt,76.5*,67.6*,74.3*,37.4*,74.4*,49.7*
CC1CCN(C(=O)CSc2nnc3ccc(-c4cccnc4)nn23)CC1,-13.7,-1.9,-0.6,-2.0,-0.6,nt,nt,nt,nt
COC(=O)C(CC(C)C)NC(=O)c1ccc(F)cc1 (stereo not given),3.3,-1.0,0.1,-9.1,19.9,nt,nt,nt,nt
Fc1ccc(-c2cc(C(F)(F)C(F)F)[nH]n2)cc1,-21.1,38.9*,31.9*,74.9*,81.4*,91.4*,53.4*,73.6*,39.2*
CCN(CC)c1ccc(/C=C2/SC(=O)N(C(C)C)C2=O)o1,nt,nt,nt,54.0*,72.7*,68.6*,72.9*,63.8*,67.8*
Cc1cccc(-c2cc3nc(C)cc(N4CC(C)CC(C)C4)n3n2)c1 (stereo not given),-4.6,-1.1,1.5,-15.0,69.8*,81.7*,7.1,30.2,-1.9
SMILES,OXTR potentiate,OXTR agonist,V1R ag counter,TAAR1 antag,TAAR1 ag,TAAR1 ag conf,Ga16 nonsel ag,TAAR1 desens,Ga16 nonsel ant
CCN(CC)CCCN=C1N[C@@H](c2cccc(F)c2)C(C(=O)OC)=C(C)N1Cc1ccccc1,1.2,3.0,-0.1,13.9,7.8,nt,nt,nt,nt
O=c1[nH]ncc(N/N=C\c2cccnc2)c1Cl,7.5,0.9,1.6,-15.6,10.6,nt,nt,nt,nt
Cc1nc2sc(C(c3ccco3)N3CCc4ccccc4C3)c(O)n2n1 (stereo not given),-6.7,0.1,1.2,53.9*,75.6*,95.9*,7.6,70.5*,4.3
CCCNC(=O)C1(C)CCN(C(=O)c2c(F)ccc(C)c2F)C1 (stereo not given),nt,nt,nt,-10.2,7.4,nt,nt,nt,nt
O=C(NCCCn1ccnc1)c1ccc(-c2cccc(Cl)c2Cl)o1,-8.0,6.9,3.6,12.4,63.2*,49.8*,33.3*,16.8,6.6
COc1cccc(N2CCN(C3C4CC5CC(C4)CC3C5)CC2)c1 (stereo not given),-0.5,-0.8,-0.4,-21.1,41.0*,56.4*,19.2*,13.9,4.9
COc1ccc2c(c1)OC[C@H]1[C@H]2N2C(=O)c3cc(OC)ccc3NC(=O)[C@@]2(C)[C@H]1c1ccccc1,-4.2,0.1,-0.1,7.1,2.0,nt,nt,nt,nt
Nc1nc(SCC(=O)NCCc2ccccc2)[nH]c(=O)c1-c1ccccc1,-5.0,0.0,0.6,18.6,62.2*,53.1*,-0.2,12.7,6.7
CC(C)N1CCN(CC2COc3ccccc3O2)CC1 (stereo not given),-12.9,-0.1,0.8,-3.4,0.4,nt,nt,nt,nt
CC(c1ccccc1C(O)(c1ccccc1)c1ccccc1)N(C)C (stereo not given),-21.4,43.4*,47.8*,73.9*,114.2*,112.8*,70.3*,97.9*,63.2*
Oc1cccc2ccc(Nc3ccccn3)nc12,-10.9,3.1,-0.9,3.2,47.8*,57.9*,2.0,-4.8,-3.5
O=c1[nH]ncc(N/N=C\c2cccs2)c1Cl,-9.7,-0.4,-0.1,nt,nt,nt,2.7,nt,7.5
COc1ccc(-c2ccc3c(c2)S(=O)(=O)c2cccc(C(=O)N4CCN(c5ccccn5)CC4)c2C3=O)cc1OC,nt,nt,nt,36.5,7.3,nt,nt,nt,nt
CCc1nc2ccc(C(=O)Nc3ccc(OC)c(OC)c3)cn2c1N(C)CCC(C)C,nt,nt,nt,6.2,81.6*,99.4*,68.0*,38.0,9.0

# Screening data as filed in PubChem.
